Measured values reported in ChEMBL document CHEMBL1806394, “Synthesis, in vitro evaluation and molecular docking studies of new triazole derivatives as antifungal agents” (2011).
≈ marks a conversion by molar mass, not a printed value.

Tests used:
Format in all cases: functional
[1] = tested on: Trichophyton rubrum; test: Antifungal activity against Trichophyton rubrum by micro-broth dilution method
Procedure, shortened: (§1)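 MIC80 determined by broth microdilution following NCCLS methods. C. albicans SC5314 and Y0109 and C. neoformans BLS108 served as quality-control strains and were included in every assay. Fluconazole, itraconazole, voriconazole and amphotericin B were run as positive controls.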

[2] = tested on: Candida albicans; test: Antifungal activity against Candida albicans Y0109 by micro-broth dilution method; procedure, shortened: as §1
[3] = tested on: Candida parapsilosis; test: Antifungal activity against Candida parapsilosis by micro-broth dilution method; conditions: Lodderomyces parapsilosis; procedure, shortened: as §1
[4] = tested on: Cryptococcus neoformans; test: Antifungal activity against Cryptococcus neoformans BLS108 by micro-broth dilution method; procedure, shortened: as §1
[5] = tested on: Aspergillus fumigatus; test: Antifungal activity against Aspergillus fumigatus by micro-broth dilution method; procedure, shortened: as §1
[6] = tested on: Candida tropicalis; test: Antifungal activity against Candida tropicalis by micro-broth dilution method; procedure, shortened: as §1
[7] = tested on: Candida albicans; test: Antifungal activity against Candida albicans SC5314 by micro-broth dilution method; procedure, shortened: as §1
[8] = tested on: Kluyveromyces marxianus; test: Antifungal activity against Candida kefyr by micro-broth dilution method

C[C@@H](c1ncncc1F)[C@](O)(Cn1cncn1)c1ccc(F)cc1F [VORICONAZOLE]
MIC80 [1]: 0.0156 µg/mL (≈ 0.0447 µM) | MIC80 [2]: 0.0039 µg/mL (≈ 0.0112 µM) | MIC80 [3]: 0.0039 µg/mL (≈ 0.0112 µM) | MIC80 [4]: 0.0039 µg/mL (≈ 0.0112 µM) | MIC80 [5]: 0.0039 µg/mL (≈ 0.0112 µM) | MIC80 [6]: 0.0039 µg/mL (≈ 0.0112 µM) | MIC80 [7]: 0.0039 µg/mL (≈ 0.0112 µM) | MIC80 [8]: 0.0039 µg/mL (≈ 0.0112 µM)

COc1ccc(OC)c(/C=C/C(=O)Nc2ccc(-n3cnn(CC(O)(Cn4cncn4)c4ccc(F)cc4F)c3=O)cc2)c1 (single isomer, unassigned)
MIC80 [1]: > 64 µg/mL | MIC80 [2]: 16 µg/mL (≈ 26.5 µM) | MIC80 [3]: 1 µg/mL (≈ 1.66 µM) | MIC80 [4]: > 64 µg/mL | MIC80 [5]: > 64 µg/mL | MIC80 [6]: > 64 µg/mL | MIC80 [7]: 1 µg/mL (≈ 1.66 µM) | MIC80 [8]: > 64 µg/mL

O=C(Nc1ccc(-n2cnn(CC(O)(Cn3cncn3)c3ccc(F)cc3F)c2=O)cc1)c1ccc(Cl)cc1Cl (single isomer, unassigned)
MIC80 [1]: > 64 µg/mL | MIC80 [2]: 0.0625 µg/mL (≈ 0.107 µM) | MIC80 [3]: 0.0156 µg/mL (≈ 0.0266 µM) | MIC80 [4]: > 64 µg/mL | MIC80 [5]: > 64 µg/mL | MIC80 [6]: 0.25 µg/mL (≈ 0.426 µM) | MIC80 [7]: 0.0625 µg/mL (≈ 0.107 µM) | MIC80 [8]: 4 µg/mL (≈ 6.82 µM)

O=C(Nc1ccc(-n2cnn(CC(O)(Cn3cncn3)c3ccc(F)cc3F)c2=O)cc1)c1ccc(OC(F)(F)F)cc1 (single isomer, unassigned)
MIC80 [1]: 4 µg/mL (≈ 6.65 µM) | MIC80 [2]: 1 µg/mL (≈ 1.66 µM) | MIC80 [3]: 1 µg/mL (≈ 1.66 µM) | MIC80 [4]: > 64 µg/mL | MIC80 [5]: > 64 µg/mL | MIC80 [6]: 64 µg/mL (≈ 106 µM) | MIC80 [7]: 0.25 µg/mL (≈ 0.416 µM) | MIC80 [8]: > 64 µg/mL

O=C(Nc1ccc(-n2cnn(CC(O)(Cn3cncn3)c3ccc(F)cc3F)c2=O)cc1)c1cccc(Cl)c1 (single isomer, unassigned)
MIC80 [1]: > 64 µg/mL | MIC80 [2]: 0.00024 µg/mL (≈ 0.000435 µM) | MIC80 [3]: 0.00024 µg/mL (≈ 0.000435 µM) | MIC80 [4]: 16 µg/mL (≈ 29 µM) | MIC80 [5]: > 64 µg/mL | MIC80 [6]: 1 µg/mL (≈ 1.81 µM) | MIC80 [7]: 0.00024 µg/mL (≈ 0.000435 µM) | MIC80 [8]: 4 µg/mL (≈ 7.25 µM)

O=C(/C=C/c1ccc(Cl)c(Cl)c1)Nc1ccc(-n2cnn(CC(O)(Cn3cncn3)c3ccc(F)cc3F)c2=O)cc1 (single isomer, unassigned)
MIC80 [1]: > 64 µg/mL | MIC80 [2]: 4 µg/mL (≈ 6.53 µM) | MIC80 [3]: 64 µg/mL (≈ 105 µM) | MIC80 [4]: > 64 µg/mL | MIC80 [5]: > 64 µg/mL | MIC80 [6]: 4 µg/mL (≈ 6.53 µM) | MIC80 [7]: 4 µg/mL (≈ 6.53 µM) | MIC80 [8]: > 64 µg/mL

COc1cccc(C(=O)Nc2ccc(-n3cnn(CC(O)(Cn4cncn4)c4ccc(F)cc4F)c3=O)cc2)c1 (single isomer, unassigned)
MIC80 [1]: > 64 µg/mL | MIC80 [2]: 0.0625 µg/mL (≈ 0.114 µM) | MIC80 [3]: 0.0625 µg/mL (≈ 0.114 µM) | MIC80 [4]: > 64 µg/mL | MIC80 [5]: > 64 µg/mL | MIC80 [6]: 1 µg/mL (≈ 1.83 µM) | MIC80 [7]: 0.0625 µg/mL (≈ 0.114 µM) | MIC80 [8]: 16 µg/mL (≈ 29.2 µM)

Cc1cccc(/C=C/C(=O)Nc2ccc(-n3cnn(CC(O)(Cn4cncn4)c4ccc(F)cc4F)c3=O)cc2)c1C (single isomer, unassigned)
MIC80 [1]: > 64 µg/mL | MIC80 [2]: 4 µg/mL (≈ 7 µM) | MIC80 [3]: > 64 µg/mL | MIC80 [4]: > 64 µg/mL | MIC80 [5]: > 64 µg/mL | MIC80 [6]: 16 µg/mL (≈ 28 µM) | MIC80 [7]: 1 µg/mL (≈ 1.75 µM) | MIC80 [8]: > 64 µg/mL

OC(Cn1cncn1)(Cn1cncn1)c1ccc(F)cc1F [FLUCONAZOLE]
MIC80 [1]: 1 µg/mL (≈ 3.27 µM) | MIC80 [2]: 0.25 µg/mL (≈ 0.816 µM) | MIC80 [3]: 0.25 µg/mL (≈ 0.816 µM) | MIC80 [4]: 1 µg/mL (≈ 3.27 µM) | MIC80 [5]: > 64 µg/mL | MIC80 [6]: 1 µg/mL (≈ 3.27 µM) | MIC80 [7]: 0.25 µg/mL (≈ 0.816 µM) | MIC80 [8]: 4 µg/mL (≈ 13.1 µM)

N#Cc1cccc(/C=C/C(=O)Nc2ccc(-n3cnn(CC(O)(Cn4cncn4)c4ccc(F)cc4F)c3=O)cc2)c1 (single isomer, unassigned)
MIC80 [1]: > 64 µg/mL | MIC80 [2]: 16 µg/mL (≈ 28.1 µM) | MIC80 [3]: 16 µg/mL (≈ 28.1 µM) | MIC80 [4]: > 64 µg/mL | MIC80 [5]: > 64 µg/mL | MIC80 [6]: 64 µg/mL (≈ 113 µM) | MIC80 [7]: 16 µg/mL (≈ 28.1 µM) | MIC80 [8]: > 64 µg/mL

O=C(Nc1ccc(-n2cnn(CC(O)(Cn3cncn3)c3ccc(F)cc3F)c2=O)cc1)c1cccc(Br)c1 (single isomer, unassigned)
MIC80 [1]: > 64 µg/mL | MIC80 [2]: 16 µg/mL (≈ 26.8 µM) | MIC80 [3]: 16 µg/mL (≈ 26.8 µM) | MIC80 [4]: > 64 µg/mL | MIC80 [5]: > 64 µg/mL | MIC80 [6]: 16 µg/mL (≈ 26.8 µM) | MIC80 [7]: 4 µg/mL (≈ 6.71 µM) | MIC80 [8]: 64 µg/mL (≈ 107 µM)

O=C(/C=C/c1ccc(Br)cc1)Nc1ccc(-n2cnn(CC(O)(Cn3cncn3)c3ccc(F)cc3F)c2=O)cc1 (single isomer, unassigned)
MIC80 [1]: > 64 µg/mL | MIC80 [2]: 4 µg/mL (≈ 6.43 µM) | MIC80 [3]: 1 µg/mL (≈ 1.61 µM) | MIC80 [4]: > 64 µg/mL | MIC80 [5]: > 64 µg/mL | MIC80 [6]: > 64 µg/mL | MIC80 [7]: 1 µg/mL (≈ 1.61 µM) | MIC80 [8]: > 64 µg/mL

O=C(/C=C/c1ccc([N+](=O)[O-])cc1)Nc1ccc(-n2cnn(CC(O)(Cn3cncn3)c3ccc(F)cc3F)c2=O)cc1 (single isomer, unassigned)
MIC80 [1]: > 64 µg/mL | MIC80 [2]: > 64 µg/mL | MIC80 [3]: 1 µg/mL (≈ 1.7 µM) | MIC80 [4]: > 64 µg/mL | MIC80 [5]: > 64 µg/mL | MIC80 [6]: > 64 µg/mL | MIC80 [7]: > 64 µg/mL | MIC80 [8]: > 64 µg/mL

O=C(/C=C/c1cccc(Br)c1)Nc1ccc(-n2cnn(CC(O)(Cn3cncn3)c3ccc(F)cc3F)c2=O)cc1 (single isomer, unassigned)
MIC80 [1]: > 64 µg/mL | MIC80 [2]: 1 µg/mL (≈ 1.61 µM) | MIC80 [3]: 16 µg/mL (≈ 25.7 µM) | MIC80 [4]: 16 µg/mL (≈ 25.7 µM) | MIC80 [5]: > 64 µg/mL | MIC80 [6]: 1 µg/mL (≈ 1.61 µM) | MIC80 [7]: 1 µg/mL (≈ 1.61 µM) | MIC80 [8]: > 64 µg/mL

Cc1ccc(C(=O)Nc2ccc(-n3cnn(CC(O)(Cn4cncn4)c4ccc(F)cc4F)c3=O)cc2)c(C)c1 (single isomer, unassigned)
MIC80 [1]: > 64 µg/mL | MIC80 [2]: 0.0625 µg/mL (≈ 0.115 µM) | MIC80 [3]: 0.0625 µg/mL (≈ 0.115 µM) | MIC80 [4]: > 64 µg/mL | MIC80 [5]: > 64 µg/mL | MIC80 [6]: 1 µg/mL (≈ 1.83 µM) | MIC80 [7]: 0.0625 µg/mL (≈ 0.115 µM) | MIC80 [8]: 64 µg/mL (≈ 117 µM)

COc1ccc(/C=C/C(=O)Nc2ccc(-n3cnn(CC(O)(Cn4cncn4)c4ccc(F)cc4F)c3=O)cc2)cc1OC (single isomer, unassigned)
MIC80 [1]: > 64 µg/mL | MIC80 [2]: 1 µg/mL (≈ 1.66 µM) | MIC80 [3]: 4 µg/mL (≈ 6.63 µM) | MIC80 [4]: > 64 µg/mL | MIC80 [5]: > 64 µg/mL | MIC80 [6]: 1 µg/mL (≈ 1.66 µM) | MIC80 [7]: 1 µg/mL (≈ 1.66 µM) | MIC80 [8]: > 64 µg/mL

CC(C)c1ccc(C(=O)Nc2ccc(-n3cnn(CC(O)(Cn4cncn4)c4ccc(F)cc4F)c3=O)cc2)cc1 (single isomer, unassigned)
MIC80 [1]: > 64 µg/mL | MIC80 [2]: 4 µg/mL (≈ 7.15 µM) | MIC80 [3]: 4 µg/mL (≈ 7.15 µM) | MIC80 [4]: > 64 µg/mL | MIC80 [5]: > 64 µg/mL | MIC80 [6]: 4 µg/mL (≈ 7.15 µM) | MIC80 [7]: 4 µg/mL (≈ 7.15 µM) | MIC80 [8]: > 64 µg/mL

O=C(/C=C/c1ccc(Cl)cc1)Nc1ccc(-n2cnn(CC(O)(Cn3cncn3)c3ccc(F)cc3F)c2=O)cc1 (single isomer, unassigned)
MIC80 [1]: > 64 µg/mL | MIC80 [2]: 16 µg/mL (≈ 27.7 µM) | MIC80 [3]: > 64 µg/mL | MIC80 [4]: > 64 µg/mL | MIC80 [5]: > 64 µg/mL | MIC80 [6]: > 64 µg/mL | MIC80 [7]: 4 µg/mL (≈ 6.92 µM) | MIC80 [8]: > 64 µg/mL

O=C(/C=C/c1ccccc1F)Nc1ccc(-n2cnn(CC(O)(Cn3cncn3)c3ccc(F)cc3F)c2=O)cc1 (single isomer, unassigned)
MIC80 [1]: > 64 µg/mL | MIC80 [2]: 1 µg/mL (≈ 1.78 µM) | MIC80 [3]: 4 µg/mL (≈ 7.12 µM) | MIC80 [4]: > 64 µg/mL | MIC80 [5]: > 64 µg/mL | MIC80 [6]: 4 µg/mL (≈ 7.12 µM) | MIC80 [7]: 1 µg/mL (≈ 1.78 µM) | MIC80 [8]: > 64 µg/mL

O=C(Nc1ccc(-n2cnn(CC(O)(Cn3cncn3)c3ccc(F)cc3F)c2=O)cc1)c1ccc(Cl)cc1 (single isomer, unassigned)
MIC80 [1]: > 64 µg/mL | MIC80 [2]: 1 µg/mL (≈ 1.81 µM) | MIC80 [3]: 1 µg/mL (≈ 1.81 µM) | MIC80 [4]: 0.0625 µg/mL (≈ 0.113 µM) | MIC80 [5]: > 64 µg/mL | MIC80 [6]: 1 µg/mL (≈ 1.81 µM) | MIC80 [7]: 1 µg/mL (≈ 1.81 µM) | MIC80 [8]: 1 µg/mL (≈ 1.81 µM)

O=C(/C=C/c1cccc(F)c1)Nc1ccc(-n2cnn(CC(O)(Cn3cncn3)c3ccc(F)cc3F)c2=O)cc1 (single isomer, unassigned)
MIC80 [1]: > 64 µg/mL | MIC80 [2]: 16 µg/mL (≈ 28.5 µM) | MIC80 [3]: 16 µg/mL (≈ 28.5 µM) | MIC80 [4]: > 64 µg/mL | MIC80 [5]: > 64 µg/mL | MIC80 [6]: > 64 µg/mL | MIC80 [7]: 16 µg/mL (≈ 28.5 µM) | MIC80 [8]: > 64 µg/mL
